Assays:
Rattus norvegicus [1] = assay: Percent change in HDL-CDose at 3 mg/kg; type: functional
How it was run: (§1)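 Chronic rat model of pre-established hypercholesterolemia: 1 week on high-cholesterol diet, then compound dosed orally once daily for 1 week. Plasma total cholesterol, HDL-C and non-HDL-C expressed as percent change versus control; p < 0.05 flagged.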

Rattus norvegicus [2] = assay: Percent change in non-HDL-C Dose at 3 mg/kg; type: functional; how it was run: as §1
O-acyltransferase = O-acyltransferase (Oryctolagus cuniculus, UniProt G1SFD9); assay: Acyl coenzyme A:cholesterol acyltransferase 1 inhibition in vitro measured in rabbit intestinal microsomes; set-up: species or system Intestine
[3] = target: T1, Sterol O-acyltransferase 1 (Rattus norvegicus) (UniProt O70536); assay: Percent change in plasma total cholesterol in an acute cholesterol-fed rat model of hypercholesterolemia, dose at 30 mg/kg; type: functional, organism-based; set-up: dose 30 mg/kg
T1 sequence (whole entry): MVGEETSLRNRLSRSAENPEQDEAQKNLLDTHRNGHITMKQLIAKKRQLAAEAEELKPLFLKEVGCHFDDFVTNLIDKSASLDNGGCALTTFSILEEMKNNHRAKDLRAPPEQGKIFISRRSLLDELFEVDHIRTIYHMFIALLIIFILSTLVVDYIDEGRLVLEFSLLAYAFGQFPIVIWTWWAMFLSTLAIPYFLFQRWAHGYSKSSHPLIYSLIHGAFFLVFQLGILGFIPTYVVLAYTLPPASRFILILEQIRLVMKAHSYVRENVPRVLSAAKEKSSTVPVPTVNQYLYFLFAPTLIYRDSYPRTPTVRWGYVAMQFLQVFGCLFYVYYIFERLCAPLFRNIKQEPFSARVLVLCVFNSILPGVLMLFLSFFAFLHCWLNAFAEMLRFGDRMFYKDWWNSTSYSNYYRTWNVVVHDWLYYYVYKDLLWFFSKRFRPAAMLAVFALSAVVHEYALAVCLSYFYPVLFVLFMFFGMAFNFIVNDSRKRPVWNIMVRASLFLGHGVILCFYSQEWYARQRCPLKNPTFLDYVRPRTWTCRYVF

Canis familiaris = assay: Percent change in plasma cholesterol in dog at 3 mg/kg; type: functional, Canis lupus familiaris
How it was run: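 Cholesterol-fed female Beagle dogs given bulk drug in capsules before meals, daily for 1 week, at 3 mg/kg po. Plasma total cholesterol compared before and after treatment as percent change; paired two-tailed t-test, n = 6.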

Rattus norvegicus [4] = assay: Percent change in plasma TC in the chronic C-fed rat model of pre-established hypercholesterolemia. Dose at 10 mg/kg; type: functional; how it was run: as §1
[5] = target: T1, Sterol O-acyltransferase 1 (Rattus norvegicus); assay: Percent change in plasma total cholesterol in an acute cholesterol-fed rat model of hypercholesterolemia, dose at 3 mg/kg; type: functional, organism-based; set-up: dose 3 mg/kg
Rattus norvegicus [6] = assay: Percent change in HDL-CDose at 10 mg/kg; type: functional; how it was run: as §1
Rattus norvegicus [7] = assay: Percent change in non-HDL-C Dose at 10 mg/kg; type: functional; how it was run: as §1
[8] = target: T1, Sterol O-acyltransferase 1 (Rattus norvegicus); assay: Percent change in plasma TC in the chronic C-fed rat model of pre-established hypercholesterolemia. Dose at 30 mg/kg; type: functional, organism-based; set-up: dose 30 mg/kg; how it was run: as §1
Rattus norvegicus [9] = assay: Percent change in HDL-CDose at 30 mg/kg; type: functional; how it was run: as §1
Rattus norvegicus [10] = assay: Percent change in non-HDL-C Dose at 30 mg/kg; type: functional; how it was run: as §1
Rattus norvegicus [11] = assay: Percent change in plasma TC in the chronic C-fed rat model of pre-established hypercholesterolemia. Dose at 3 mg/kg; type: functional; how it was run: as §1

## CCCCCCCCCCCCCCN1NN=C(NC(=O)Nc2c(C(C)C)cccc2C(C)C)N1
Rattus norvegicus [1]
  Delta HDL-C: 47%
Rattus norvegicus [2]
  Non-HDL-C: -48%
O-acyltransferase
  IC50: 12 nM
[3]
  Delta TC: -65%
Canis familiaris
  Delta plasma cholesterol: -22%
Rattus norvegicus [4]
  Delta TC: -53%
[5]
  Delta TC: -56%
Rattus norvegicus [6]
  Delta HDL-C: 87%
Rattus norvegicus [7]
  Non-HDL-C: -61%
[8]
  Delta TC: -61%
Rattus norvegicus [9]
  Delta HDL-C: 93%
Rattus norvegicus [10]
  Non-HDL-C: -68%
Rattus norvegicus [11]
  Delta TC: -43%

Source: ChEMBL document CHEMBL1129379, “Heterocyclic ureas: inhibitors of acyl-CoA:cholesterol O-acyltransferase as hypocholesterolemic agents” (J Med Chem, 1996)
